From ChEMBL document CHEMBL1127374, “Synthesis and antiviral (HIV-1, HBV) activities of 5-halo-6-methoxy(or azido)-5,6-dihydro-3'-fluoro-3'-deoxythymidine diastereomers. Potential prodrugs to 3'-fluoro-3'-deoxythymidine” (J Med Chem, 1994)

Experiments:
[1] = Tested for in vitro percent of 3'-fluoro-3'-deoxythymidine(FLT) formed upon incubation with glutathione; type: ADME
How it was run: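 Test compound incubated with reduced glutathione at a 1:2 molar ratio in phosphate buffer, pH 7.4, 37 °C, 30 min. UV detection at 230 nm for the 5,6-dihydro compound and 265 nm for FLT.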

CCRF-CEM [2] = test: Tested for in vitro drug concentration which produces 50% survival of HIV-1 infected CEM cells relative to uninfected untreated controls; type: functional, cell-based; details: Homo sapiens
How it was run: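 CEM T4 lymphocytes infected with small amounts of HIV-1, so that a complete replication cycle is needed for cell killing. Protection from cytolysis measured. EC50 is the concentration giving 50% survival of infected cells relative to uninfected untreated controls. AZT-treated positive control run at the same time under identical conditions.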

[3] = Tested for in vitro cytotoxic concentration against hepatitis B irus replication in chronically HBV-producing human liver cells; type: functional
How it was run: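 Confluent 2.2.15 cells dosed daily for 9 days as in the anti-HBV assay. Four concentrations in 3–10-fold steps, triplicate cultures, untreated controls on each plate, cell-free wells to correct for light scattering. Neutral red uptake read at 510 nm 24 h after day 9, relative to untreated cells. CC50 taken as the 50% cytotoxic concentration.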

[4] = (§1) Compound was tested in vitro against intracellular DNA hepatitis B virus of human liver cells; type: functional, cell-based
How it was run: (§2)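 HBV-producing human liver 2.2.15 cells grown to confluence, then dosed daily for 9 continuous days with daily medium change. Medium collected at days 0, 3, 6 and 9 for extracellular virion HBV DNA. Cells lysed 24 h after day 9 for intracellular HBV genomic forms (replication). EC50 and EC90 derived from HBV DNA levels.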

[5] = (§3) Compound was tested in vitro against extracellular DNA hepatitis B virus of human liver cells; type: functional; how it was run: as §2
[6] = as §1; type: functional; how it was run: as §2
[7] = Selectivity index is the ratio of CC50 to that of EC50 (anti-hepatitis B virus activity in extracellular DNA); type: functional
How it was run: (§4)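 Selectivity index calculated as CC50 (neutral red uptake, 2.2.15 cells, 9-day daily dosing) divided by EC50 from HBV DNA (extracellular virion DNA in line 3, intracellular DNA in line 4).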

[8] = Selectivity index is the ratio of CC50 to that of EC50 (anti-hepatitis B virus activity in intracellular DNA); type: functional; how it was run: as §4
[9] = Selectivity index is the ratio of IC50 value to that of EC50 value; type: functional
How it was run: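 CEM T4 lymphocytes infected with small amounts of HIV-1, with a full replication cycle needed for cell killing. EC50 is the concentration giving 50% survival of infected cells relative to uninfected untreated controls. IC50 is the concentration giving 50% survival of uninfected untreated CEM cells. SI = IC50/EC50. An AZT-treated control was run alongside.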

CCRF-CEM [10] = test: Tested for in vitro drug concentration which results in 50% survival of uninfected untreated control CEM cells; type: functional, cell-based; details: Homo sapiens
How it was run: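 Uninfected CEM T4 lymphocytes exposed to the test compound alongside the anti-HIV protection assay, with an AZT control run concurrently. IC50 is the concentration giving 50% survival relative to uninfected untreated control cells.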

[11] = as §3; type: functional; remark: listed apart in the source
How it was run: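 2.2.15 cells (chronically HBV-producing human liver line) grown to confluence, then dosed daily for 9 continuous days with medium changed daily. Extracellular virion HBV DNA in medium sampled at days 0, 3, 6 and 9 and quantified; intracellular HBV genomic forms analysed from cells lysed 24 h after day 9.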

MT4 = test: Tested for in vitro cytopathic effect of HIV for MT-4 cells; type: functional, cell-based; details: Homo sapiens

Structure (SMILES)	FLT [1]	EC50 (CCRF-CEM [2])	CC50 [3]	EC50 [4]	EC90 [5]	EC90 [6]	Selectivity index [7]	Selectivity index [8]	Selectivity index [9]	IC50 (CCRF-CEM [10])	EC50 [11]	EC50 (MT4)
CO[C@@H]1N(C2CC(F)C(CO)O2)C(=O)NC(=O)[C@@]1(C)Br (some centres undefined)	10%	0.00325 µM	1040 µM	26 µM	67 µM	118 µM	16	8.8	2990	9.72 µM	21 µM	–
CO[C@H]1N(C2CC(F)C(CO)O2)C(=O)NC(=O)[C@]1(C)Br (some centres undefined)	10%	0.00525 µM	765 µM	13 µM	36 µM	42 µM	21	18	328	1.72 µM	6 µM	–
CO[C@H]1N(C2CC(F)C(CO)O2)C(=O)NC(=O)[C@]1(C)Cl (some centres undefined)	0%	5.55 µM	–	–	–	–	–	–	> 144	> 800 µM	–	–
CO[C@H]1N(C2CC(F)C(CO)O2)C(=O)NC(=O)[C@@]1(C)Cl (some centres undefined)	0%	37.9 µM	–	–	–	–	–	–	> 21	> 800 µM	–	–
CO[C@@H]1N(C2CC(F)C(CO)O2)C(=O)NC(=O)[C@@]1(C)I (some centres undefined)	90%	0.00375 µM	–	–	–	–	–	–	3250	12.2 µM	–	–
CC1(Br)C(=O)NC(=O)N([C@H]2C[C@H](F)[C@@H](CO)O2)C1N=[N+]=[N-] (mixture of isomers)	95%	0.0145 µM	176 µM	13 µM	42 µM	57 µM	4.2	3.1	7140	100 µM	–	–
CO[C@H]1N(C2CC(F)C(CO)O2)C(=O)NC(=O)[C@]1(C)I (some centres undefined)	50%	50 µM	–	–	–	–	–	–	1	57.3 µM	–	–
Nc1ccn([C@H]2CC[C@@H](CO)O2)c(=O)n1 [ZALCITABINE]	–	–	219 µM	2.1 µM	8.1 µM	12 µM	27	18	–	–	1.3 µM	–
Cc1cn([C@H]2C[C@H](N=[N+]=[N-])[C@@H](CO)O2)c(=O)[nH]c1=O [ZIDOVUDINE]	–	0.003 µM	–	–	–	–	–	–	167000	500 µM	–	0.004 µM
